Source: ChEMBL document CHEMBL1144780, “Synthesis and SAR of new pyrrolo[2,1-f][1,2,4]triazines as potent p38 alpha MAP kinase inhibitors” (Bioorg Med Chem Lett, 2008)

Legend:
[1] = molecular target: Mitogen-activated protein kinase 14 (Homo sapiens, UniProt Q16539); test: Inhibition of p38alpha
PBMC = test: Inhibition of LPS-stimulated TNFalpha production in human PBMCs; assay type: functional, cell-based
Summary of the method: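 PBMCs from heparinized healthy-volunteer blood isolated by Ficoll-Hypaque and resuspended at 5 × 10⁶/mL in RPMI with 10% FBS. Cells preincubated with compound for 5 min at rt, then stimulated with LPS (200 ng/mL stock) for 6 h at 37 °C. TNF-α in medium measured by ELISA. IC50 derived by linear regression.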

Mus musculus = test: Inhibition of LPS-induced TNFalpha production in BALB/c mouse at 10 mg/kg, po relative to control; assay type: functional
Summary of the method: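 Female BALB/c mice, 6–8 weeks old, n = 8 per group, given 10 mg/kg by oral gavage in PEG 300; vehicle controls received PEG300 alone. LPS (E. coli O111:B4, 50 µg/kg) given ip 30 min after dosing. Blood taken 90 min after LPS and serum TNF-α measured by ELISA. Inhibition relative to vehicle, means SD, ANOVA.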

Mitogen-activated protein kinase 14, sequence (Q16539 whole entry): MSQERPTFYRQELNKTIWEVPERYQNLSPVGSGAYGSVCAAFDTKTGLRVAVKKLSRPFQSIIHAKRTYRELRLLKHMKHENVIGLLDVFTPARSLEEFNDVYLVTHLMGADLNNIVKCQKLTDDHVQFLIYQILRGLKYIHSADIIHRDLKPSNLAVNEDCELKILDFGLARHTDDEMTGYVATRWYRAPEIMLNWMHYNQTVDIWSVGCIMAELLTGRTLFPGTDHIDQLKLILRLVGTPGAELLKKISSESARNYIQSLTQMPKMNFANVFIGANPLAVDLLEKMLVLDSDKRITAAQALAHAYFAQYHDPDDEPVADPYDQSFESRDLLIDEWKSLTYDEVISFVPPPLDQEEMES

SMILES | IC50 [1] [nM] | Ki [1] [nM] | IC50 (PBMC) [nM] | inhibition in vivo at 10 mg/kg (Mus musculus) [%]
CCNC(=O)c1cn2ncnc(Nc3cc(NC(=O)c4cccc(N5CCOCC5)c4)ccc3C)c2c1C | – | 0.98 | 45 | 84
Cc1ccc(NC(=O)c2cc(F)cc(N3CCOCC3)c2)cc1Nc1ncnn2cc(C(=O)NCCN(C)C)c(C)c12 | 10 | – | 18 | –
Cc1ccc(NC(=O)c2ccnc(N3CCOCC3)c2)cc1Nc1ncnn2cc(C(=O)N[C@@H](C)c3ccccc3)c(C)c12 | – | – | 43 | 89
Cc1ccc(NC(=O)c2c(Cl)cccc2Cl)cc1Nc1ncnn2cc(C(=O)N[C@@H](C)c3ccccc3)c(C)c12 | > 1000 | – | – | –
CCOC(=O)c1cn2ncnc(Nc3cc(NC(=O)c4cc(F)cc(N5CCOCC5)c4)ccc3C)c2c1C | 2 | – | 4 | –
Cc1ccc(NC(=O)c2cc(F)cc(N3CCOCC3)c2)cc1Nc1ncnn2cc(C(=O)N(C)C)c(C)c12 | 63 | – | 212 | –
Cc1ccc(NC(=O)c2cc(F)cc(N3CCOCC3)c2)cc1Nc1ncnn2cc(C(N)=O)c(C)c12 | 3 | – | 19 | –
COC[C@H](C)NC(=O)c1cn2ncnc(Nc3cc(NC(=O)c4ccc(C#N)cc4)ccc3C)c2c1C | – | – | 65 | –
Cc1ccc(NC(=O)c2cc(F)cc(N3CCOCC3)c2)cc1Nc1ncnn2ccc(C)c12 | 27 | – | 98 | –
Cc1ccc(NC(=O)c2cc(C(F)(F)F)cc(C(F)(F)F)c2)cc1Nc1ncnn2cc(C(=O)N[C@@H](C)c3ccccc3)c(C)c12 | > 1000 | – | – | –
CCNC(=O)c1cn2ncnc(Nc3cc(NC(=O)c4cccc(N5CCCC5=O)c4)ccc3C)c2c1C | 16 | – | 633 | –
CCNC(=O)c1cn2ncnc(Nc3cc(NC(=O)c4cccc(-n5ccnc5)c4)ccc3C)c2c1C | 7 | – | 126 | –
Cc1cccc(C(=O)Nc2ccc(C)c(Nc3ncnn4cc(C(=O)N[C@@H](C)c5ccccc5)c(C)c34)c2)c1 | 94 | – | 259 | –
Cc1ccc(NC(=O)c2cccc(C(F)(F)F)c2)cc1Nc1ncnn2cc(C(=O)N[C@@H](C)c3ccccc3)c(C)c12 | 32 | – | 72 | –
Cc1ccc(NC(=O)c2cccc(N3CCOCC3)c2)cc1Nc1ncnn2cc(C(=O)N[C@@H](C)c3ccccc3)c(C)c12 | – | – | 29 | 87
CCNC(=O)c1cn2ncnc(Nc3cc(NC(=O)c4cccc(-n5cccn5)c4)ccc3C)c2c1C | 123 | – | – | –
CCCNC(=O)c1cn2ncnc(Nc3cc(NC(=O)c4cc(F)cc(N5CCOCC5)c4)ccc3C)c2c1C | 5 | – | 4 | –
Cc1ccc(NC(=O)c2cc(F)cc(N3CCOCC3)c2)cc1Nc1ncnn2cc(C(=O)N[C@H](C)c3ccccc3)c(C)c12 | 23 | – | 48 | –
COC[C@H](C)NC(=O)c1cn2ncnc(Nc3cc(NC(=O)c4cc(F)cc(N5CCOCC5)c4)ccc3C)c2c1C (stereo in doubt; 16) | 2 | – | – | –
COC[C@H](C)NC(=O)c1cn2ncnc(Nc3cc(NC(=O)c4cc(F)cc(N5CCOCC5)c4)ccc3C)c2c1C (stereo in doubt; 39) | 2 | – | 7 | –

Further lines, with some results ahead:

IC50 [1] [nM] | Ki [1] [nM] | SMILES | IC50 (PBMC) [nM] | inhibition in vivo at 10 mg/kg (Mus musculus) [%]
924 | – | CCNC(=O)c1cn2ncnc(Nc3cc(NC(=O)c4cccc(N5CCN(C)CC5)c4)ccc3C)c2c1C | – | –
– | 3.4 | Cc1ccc(NC(=O)c2ccc(C#N)cc2)cc1Nc1ncnn2cc(C(=O)N[C@@H](C)c3ccccc3)c(C)c12 | 11 | –
4 | – | CNC(=O)c1cn2ncnc(Nc3cc(NC(=O)c4cc(F)cc(N5CCOCC5)c4)ccc3C)c2c1C | 14 | –
1 | – | Cc1ccc(NC(=O)c2cc(F)cc(N3CCOCC3)c2)cc1Nc1ncnn2cc(C(=O)O)c(C)c12 | > 1000 | –
23 | – | CCNC(=O)c1cn2ncnc(Nc3cc(NC(=O)c4ccc(C#N)cc4)ccc3C)c2c1C | 46 | –
19 | – | Cc1ccc(NC(=O)c2ccccc2)cc1Nc1ncnn2cc(C(=O)N[C@@H](C)c3ccccc3)c(C)c12 | 52 | –
5 | – | Cc1ccc(NC(=O)c2cc(F)cc(N3CCOCC3)c2)cc1Nc1ncnn2cc(C(=O)NC(C)C)c(C)c12 | 6 | –
– | 0.54 | Cc1ccc(NC(=O)c2cc(F)cc(N3CCOCC3)c2)cc1Nc1ncnn2cc(C(=O)N[C@@H](C)c3ccccc3)c(C)c12 | 2 | –
– | 0.42 | CCNC(=O)c1cn2ncnc(Nc3cc(NC(=O)c4cc(F)cc(N5CCOCC5)c4)ccc3C)c2c1C | 2 | –
2 | – | CCNC(=O)c1cn2ncnc(Nc3cc(NC(=O)c4ccnc(N5CCOCC5)c4)ccc3C)c2c1C | 287 | –
13 | – | Cc1ccc(C(=O)Nc2ccc(C)c(Nc3ncnn4cc(C(=O)N[C@@H](C)c5ccccc5)c(C)c34)c2)cc1 | 313 | –
12 | – | COC[C@H](C)NC(=O)c1cn2ncnc(Nc3cc(NC(=O)c4cccc(N5CCOCC5)c4)ccc3C)c2c1C | 29 | –
14 | – | Cc1ccc(NC(=O)c2ccncc2)cc1Nc1ncnn2cc(C(=O)N[C@@H](C)c3ccccc3)c(C)c12 | 117 | –
